# UBC13 polyUb – UBC13 polyubiquitin chain formation inhibitors, primary screen, biochemical, TR-FRET, uHTS. Ubiquitin-conjugating enzyme E2 N (Homo sapiens), P61088. inhibition, % at 20 µM. 0.47% of 330,000 active. AID 485273, 2010; in the data active = inhibition above about 45%, passing the limit was not always enough
# SUMO HTRF inh – inhibitors of in vitro SUMOylation cascade, primary screen, biochemical, HTRF, uHTS | SUMO-conjugating enzyme UBC9 (Homo sapiens), P63279 | 0.36% of 290,000 active | HTRF SUMOylation assay, SAE1/SAE2 + UBC9 | inhibition, % at 35 µM | AID 2006, 2009; in the data active = inhibition above about 50%, passing the limit was not always enough
# Apaf1 inhib – inhibitors of human Apaf-1 apoptosome, primary screen, biochemical, DEVD-Rh110 fluorescence, uHTS | Apoptotic protease-activating factor 1 (Homo sapiens), O14727 | reconstituted apoptosome caspase-3 activity | inhibition, % at 20 µM | 0.71% of 330,000 active; active = inhibition of at least 40% at 20 µM;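 also: plate controls were DMSO wells for no effect and DEVD-CHO caspase inhibitor wells for full effect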
#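 Material: reconstituted apoptosome with Apaf-1, cytochrome c, caspase-9, procaspase-3, dATP / Buffer or medium: pH 7.5 Hepes buffer with CHAPS, BSA, DTT / Also added: cytochrome c with DEVD-Rh110 / Schedule: compound with Apaf-1, dATP, procaspase-3 30 min, then 50 min reaction, room temperature / Technique: rhodamine 110 fluorescence at Ex 480/Em 540 nm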
# GSTO1 inh – inhibitors of recombinant GSTO1, primary screen, counter-screen for RBBP9 inhibitor project, biochemical, fluorescence polarization. Glutathione S-transferase omega-1 (Homo sapiens), P78417. activity-based probe fluorescence polarization. 1.1% of 300,000 active. inhibition, % at 5.96 µM. AID 1974, 2009;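 active = inhibition above the campaign mean inhibition plus 3 SD, cut at about 35% in these data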;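 also: 0% = GSTO1-1 with DMSO and 100% = wells lacking GSTO1-1 enzyme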
# PAD4 inh – human PAD4 inhibitors, primary screen, biochemical, fluorescence polarization, 1536-well format; recombinant PAD4, RCA probe fluorescence polarization; inhibition, % at 6.36 µM; 0.41% of 330,000 active;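 active = percent inhibition above a cutoff equal to the mean of all tested compounds plus 3 SD, cut at about 15% in these data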;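 also: 0% = PAD4 with RCA probe and DMSO and 100% = probe without PAD4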
# Target sequence (Q9UM07 whole entry, looked up): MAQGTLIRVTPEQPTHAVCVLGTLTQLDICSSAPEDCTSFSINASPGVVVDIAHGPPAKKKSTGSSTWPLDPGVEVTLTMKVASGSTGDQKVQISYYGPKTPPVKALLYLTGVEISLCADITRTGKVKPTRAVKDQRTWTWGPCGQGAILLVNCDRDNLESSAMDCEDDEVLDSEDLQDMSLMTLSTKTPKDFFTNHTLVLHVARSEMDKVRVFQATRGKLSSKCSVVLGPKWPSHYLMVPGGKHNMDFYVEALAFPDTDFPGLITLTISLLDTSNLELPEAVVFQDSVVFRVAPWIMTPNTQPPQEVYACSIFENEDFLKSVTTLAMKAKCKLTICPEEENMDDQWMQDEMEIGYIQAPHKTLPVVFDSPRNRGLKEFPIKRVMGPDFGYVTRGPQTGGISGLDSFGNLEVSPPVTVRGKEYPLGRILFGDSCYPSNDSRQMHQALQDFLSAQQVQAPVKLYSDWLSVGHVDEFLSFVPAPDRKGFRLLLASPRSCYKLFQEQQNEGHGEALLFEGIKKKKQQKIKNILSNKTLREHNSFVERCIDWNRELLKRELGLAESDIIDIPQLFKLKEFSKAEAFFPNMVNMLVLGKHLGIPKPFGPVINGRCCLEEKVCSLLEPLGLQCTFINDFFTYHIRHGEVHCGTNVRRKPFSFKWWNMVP
# Rin1-Abl PPI inh – inhibitors of Rin1-Abl protein binding, primary screen, biochemical, TR-FRET; Tyrosine-protein kinase ABL1 (Homo sapiens) + Ras and Rab interactor 1 (Homo sapiens), …; inhibition, % at 7.35 µM; 0.4% of 360,000 active; AID 588664, 2011; in the data active = inhibition above about 5%, passing the limit was not always enough
# Apaf-1 inh conf2 – Apaf-1 inhibitors, single-dose retest, confirmation, biochemical, fluorescence, DEVD-Rh110, 20 µM; shares compounds with Apaf1 inhib; reconstituted apoptosome, caspase-3 DEVD-Rh110 fluorescence; inhibition, % at 20 µM; 25% of 1,800 active;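 active = mean inhibition of at least 40% at 20 µM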;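 also: plate controls were DMSO wells for no effect and DEVD-CHO caspase inhibitor control wells for full effect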
# Rh110 interf inh – Rh110 fluorescence interference by putative Apaf-1 inhibitors, confirmation, artefact control for Apaf-1 inhibitor project, biochemical, 20 µM. shares compounds with Apaf1 inhib. quenched caspase reaction. activation (fluorescence interference), % at 20 µM. 1,800 tested, under 10 active;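 active = signal rise of 40% or more at 20 µM, treated as a fluorescence artifact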
# Fluor interf inh – fluorescence interference of Apaf-1 inhibitor hits, dose response, artefact control for Apaf-1 inhibitor project | shares compounds with Apaf1 inhib | fluorescence interference counterscreen, Apaf-1 assay format | IC50, µM | 460 tested, under 10 active; call rule not given here
# * hit, by the source's call; / = no result given. This is a sample that favours compounds with a hit; in the whole collection about 2.2% have one here.
SMILES,UBC13 polyUb,SUMO HTRF inh,Apaf1 inhib,GSTO1 inh,PAD4 inh,Rin1-Abl PPI inh,Apaf-1 inh conf2,Rh110 interf inh,others
O=S(=O)(Nc1cccc(-n2cnnn2)c1)c1cc(Br)ccc1Br,1,1,6,2,-4,0,/,/,
C=CC[C@@H](Cc1ccc(F)cc1)C(=O)OC[C@@H]1CCCN1C(=O)[C@@H](CC=C)CC(=O)N[C@@H](CO)Cc1ccccc1,3,/,40*,/,-3,2,18,11,
O=S(=O)(c1ccc(-c2n[nH]c(=S)o2)cc1)N1CCCC1,2,4,-3,2,1,-1,/,/,
Cc1cc(C(=O)NNC(=O)c2cccc(Cl)c2)no1,-4,1,-9,-8,-3,0,/,/,
COc1cccc(-c2sc3cc(OC)c(OC)cc3c2-c2ccc(OCCN3CCCCC3)cc2)c1,/,/,66*,/,-2,-1,10,15,
O=C(NC(c1ccc(-c2ccccc2)cc1)c1cnccn1)C1CCN(CCOc2ccc(F)cc2)CC1 (configuration not stated),/,/,/,/,/,-4,/,/,
CC1(Cc2cccc(F)c2)C(=O)Nc2ccc(OC(F)(F)F)cc21 (configuration not stated),/,/,/,/,/,-1,/,/,
Cc1ccc(SCC(=O)OCC(=O)NCC2CCCCC2)cc1C,-2,/,12,14,-3,2,/,/,
O=c1ncn(-c2cccc(Cl)c2)c2ccccc12,3,/,-2,5,-4,-1,/,/,
COCCN=C1N[C@@H](c2ccccc2)C(C(=O)OC)=C(C)N1Cc1ccccc1,7,5,2,-2,-3,3,/,/,
COc1ccccc1-c1c(C#N)c(N)nc2c1CCc1ccccc1-2,-22,98*,96*,18,-14,0,28,8,
CN(CC(=O)Nc1ccc(F)cc1)C(=O)C1CC(=O)N(Cc2ccccc2)C1 (configuration not stated),5,28,44*,2,-1,3,26,3,
CCc1noc(C)c1C(=O)N1CCN(S(=O)(=O)c2c(C)cc(C)cc2C)CC1,35,/,57*,/,-4,4,39,5,
COc1cc(CNc2ccc3[nH]c(=O)[nH]c3c2)cc(Br)c1OCc1ccccc1F,2,28,5,/,/,1,/,/,
O=C1c2ccccc2-c2c1cccc2C(=O)N1CCN(C(=O)c2ccco2)CC1,0,-13,12,-5,10,-9,/,/,
Cc1cc(C)nc(/N=c2/ssnc2Cl)c1,-30,9,71*,27,0,1,82*,1,Fluor interf inh=>100
COc1ccc(-c2ccc(-c3cc(=O)oc4c(C(C)C)ccc(C)c34)cc2)cc1,/,/,19,/,-2,1,/,/,
COc1ccc(C=NNc2ccc(S(=O)(=O)Nc3ccccc3C(=O)O)cc2[N+](=O)[O-])c(OC)c1,-90,/,7,/,3,-3,/,/,
COc1ccc(CN(C)C(=O)C(Cc2ccccc2)NC(=O)c2ccccc2)c(OC)c1 (configuration not stated),-4,/,27,15,0,1,/,/,
O=C(NC(=S)Nc1ccc2[nH]c(=O)[nH]c2c1)c1ccccc1F,2,-3,2,-13,-2,5,/,/,
Cc1ccc2[nH]c3c(c2c1)CN(C(=O)CN1CCN(c2cccc(C)c2C)CC1)CC3,2,60,43*,-3,-8,2,19,6,
Cc1ccc(/C=N\NC(=O)C2COc3cc4ccccc4cc3O2)o1 (configuration not stated),-11,-19,4,9,-2,-3,/,/,
CC(=O)N(/N=C1\Sc2ccccc2C1=O)c1ccc(C)cc1C,-31,22,43*,23,-44,-5,25,4,
CCCNC(=O)C1(C)CCCN(C(=O)c2ccc(C)c(F)c2)C1 (configuration not stated),/,/,/,/,/,-2,/,/,
COC(=O)C1=C(C)N(Cc2ccccc2)C(=NCc2cc(OC)c(OC)c(OC)c2)N[C@H]1c1ccccc1,32,16,8,5,3,/,/,/,
SMILES,UBC13 polyUb,SUMO HTRF inh,Apaf1 inhib,GSTO1 inh,PAD4 inh,Rin1-Abl PPI inh,Apaf-1 inh conf2,Rh110 interf inh,others
CC1(C)Cc2c(c(N3CCOCC3)nc3sc4c(NCc5ccccc5)nnnc4c23)CS1,-7,16,-2,-8,2,1,/,/,
CN(C)c1cccc2c1c(NC(=O)c1ccc(Cl)cc1)nn2C,2,10,7,8,-4,-1,/,/,
CN1CCc2c(C#N)c(N3CCCCC3)nc(NCc3ccccc3)c2C1,20,14,52*,6,-4,-6,21,11,
COc1cc2c(cc1OC)-c1cc3ccc4c(c3c[n+]1CC2)OCO4,-351,/,73*,42*,-19,-35,28,-3,
Cc1cc(NC(=O)CCCn2nc([N+](=O)[O-])c(Br)c2C)no1,4,25,40*,6,2,-2,2,-2,
O=[N+]([O-])c1cc(F)c2cccnc2c1O,-99,2,64*,58*,1,1,29,8,
O=C(CCl)Nc1ccc(N=Nc2ccccc2)cc1,/,-13,/,/,/,2,/,/,
CC1=[N+](C)c2ccc3ccccc3c2C1(C)C,-43,16,42*,-68,-56,2,16,1,
CC1CC(C)CN(C(=O)c2cccc(S(=O)(=O)N(C)c3ccccc3)c2)C1 (configuration not stated),2,/,18,/,/,3,/,/,
CCc1cccc(C)c1NC(=S)NCc1ccc2c(c1)cc(C)n2C,4,19,55*,-3,2,3,21,6,
Cc1cc(SCC(=O)N/N=C/c2ccc(O)c(O)c2O)c(C)cc1Br,-24,9,49*,18,4,3,31,8,
CCC(CO)Oc1cc(NCc2ccncc2)c2ncn(C(C)C)c2c1 (configuration not stated),2,/,41*,/,-5,3,17,-393,

# Compound activity: PubChem, several laboratories
